# Sampled rows, rich in hits. Any-hit rate of the full collection: about 3.5%.
# MrgX1 agonist: human MrgX1 receptor agonism, primary screen | MrgX1-HEK293 cells, Fluo-4 calcium fluorescence, agonist mode; hits give high values | B-score at 10 µM | 0.44% of 310,000 active | AID 588627;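 active = calcium response B-score plate-corrected fluorescence ratio at least 3 library SD, with starting fluorescence B-score inside 5 SD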
# Target sequence (Q96LB2 whole entry, looked up): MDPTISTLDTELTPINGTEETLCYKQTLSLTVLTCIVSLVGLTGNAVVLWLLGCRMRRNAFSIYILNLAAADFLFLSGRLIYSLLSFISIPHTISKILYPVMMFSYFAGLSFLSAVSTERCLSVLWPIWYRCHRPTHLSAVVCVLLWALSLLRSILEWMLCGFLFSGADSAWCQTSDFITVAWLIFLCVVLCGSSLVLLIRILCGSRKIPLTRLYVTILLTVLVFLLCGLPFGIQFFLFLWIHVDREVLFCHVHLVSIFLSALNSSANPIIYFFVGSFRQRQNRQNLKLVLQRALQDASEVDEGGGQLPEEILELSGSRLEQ
#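 Test system: HEK293 cells stably expressing human MrgX1 receptor; amount: 15,000 cells per well; doses: compound delivered in addition one of three; times: overnight plating before 1 h dye loading; detection: Fluo-4 NW calcium-flux fluorescence, kinetic read; read-out basis: B-scored fluorescence response ratio; controls: positive and negative controls per plate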
# RGS4 pot: RGS4 potentiation or activation; HEK293 M3R/inducible RGS4, carbachol calcium flux Fluo4; hits give low values; B-score at 10 µM; 0.92% of 310,000 active;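 active = B-score of the integrated calcium signal more than 4 SD below the library mean, with starting fluorescence not abnormally high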;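 also: negative B-score means reduced calcium response which marks RGS4 activation or potentiation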
#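 Assay system: HEK293 FlpIn-TREx cells, stable M3R, doxycycline-inducible RGS4 / Probe or stimulus: carbachol, ECmax concentration / Times: overnight RGS4 induction, 30 min dye load 37 °C, 20 min compound RT / Signal: kinetic calcium fluorescence imaging with Fluo4-AM dye, 2 µM / Measure: Agonist-evoked peak-minus-minimum fluorescence over baseline, integrated ratio, B score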
# RGS4 inh: inhibitors of human RGS4. P49798. HEK293 M3R/RGS4 inducible, Fluo-4 calcium flux; hits give high values; triggered by carbachol at its EC20. B-score at 10 µM. 0.45% of 310,000 active. AID 463165;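 active = B-score, a plate-corrected calcium signal, over three deviations above library mean, with baseline fluorescence within five deviations of library mean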;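 also: RGS4 expression induced by doxycycline in cells with stable M3 receptor; B-score is computed from the integrated fluorescence ratio over baseline after carbachol; higher B-score means a larger calcium signal and so more RGS4 inhibition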
# Target sequence (P49798 whole entry, looked up): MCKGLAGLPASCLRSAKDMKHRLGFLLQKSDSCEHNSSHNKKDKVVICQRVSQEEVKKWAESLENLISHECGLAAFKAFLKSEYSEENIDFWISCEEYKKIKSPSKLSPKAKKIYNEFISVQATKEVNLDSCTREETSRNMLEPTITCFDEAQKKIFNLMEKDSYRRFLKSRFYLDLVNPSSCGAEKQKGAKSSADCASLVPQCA
# MrgX1 antagonist: human MrgX1 receptor antagonism, primary screen. Q96LB2. MRGX1-HEK293 calcium flux, Fluo-4, BAM8-22 antagonism; hits give low values. B-score at 10 µM. 1.3% of 310,000 active;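 active = calcium-response B-score plate-corrected more than 3 library SD below zero, starting fluorescence within 5 deviations, no agonist response on first addition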;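 also: peak minus trough fluorescence over baseline after final BAM8-22 challenge near maximal dose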
# MrgX1 allo act: human MrgX1 positive allosteric modulation, primary screen; Q96LB2; AID 588675; MrgX1-HEK293, Fluo-4 calcium flux, FDSS; hits give high values; B-score at 10 µM; 0.63% of 310,000 active;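 active = plate-corrected calcium response at least 3 library SD above typical, normal starting fluorescence, not activating the receptor alone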;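 also: compound read alongside a low EC10 to EC30 dose of BAM8-22 agonist; peak minus trough fluorescence over baseline measured at the second addition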
# MrgX1 antag conf: reconfirmed antagonist of human MrgX1 receptor signaling; MrgX1-HEK293, BAM8-22 calcium flux, Fluo-4; hits give low values; remaining BAM8-22 calcium response % of control (hits give low values), % at 10 µM; shares compounds with MrgX1 antagonist; 19% of 2,300 active;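 active = remaining agonist calcium response no higher than 100% minus 3 SD of agonist-only control wells, with starting fluorescence near control levels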;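 also: agonist BAM8-22 given at a near maximal EC90 to ECmax level; peak minus minimum fluorescence divided by baseline after agonist addition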
# HEK293 Ca flux: MrgX1 antagonist counter-screen hit in parental HEK293 cells | shares compounds with MrgX1 antagonist | Fluo-4 calcium fluorescence, FDSS | fluorescence ratio F(max-min)/F0 at 10 µM | 2% of 4,000 active | AID 624111;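 active = duplicate-averaged calcium fluorescence ratio at least three times the standard deviation of buffer wells, a nonspecific response in parental cells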
# HEK293 Ca counter: counter-screen for MrgX1 allosteric activators: effect in parental HEK293 cells; 0.4% of 4,000 active; AID 624114; shares compounds with MrgX1 antagonist; parental HEK293 calcium flux, Fluo-4 fluorescence ratio; hits give high values; fluorescence ratio F(max-min)/F0 at 10 µM;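 active = calcium fluorescence ratio, averaged over duplicates, at least 3 SD of the buffer-well ratio, meaning a nonspecific response in receptor-free cells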;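 also: untransfected parental HEK293 lacking MrgX1 used as counterscreen for MrgX1 allosteric activators; fluorescence change taken during the second addition on a kinetic imager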
# HEK293 Ca cntr2: counter-screen for MrgX1 activators: effect in parental HEK293 cells; shares compounds with MrgX1 antagonist; Fluo-4 calcium fluorescence (FDSS); hits give high values; fluorescence ratio F(max-min)/F0 at 10 µM; 8.7% of 4,000 active;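 active = calcium fluorescence ratio at least three times the spread of buffer wells, meaning a non-specific response in parental cells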
# * hit, by the source's call; i = inactive; nt = no result given.
SMILES,MrgX1 agonist,RGS4 pot,RGS4 inh,MrgX1 antagonist,MrgX1 allo act,MrgX1 antag conf,HEK293 Ca flux,HEK293 Ca counter,HEK293 Ca cntr2
Cn1c(SCC(=O)Nc2cccc(F)c2)nc2c(c1=O)SCC2,i,i,i,-8.8*,i,i,i,i,i
C=C(C)COc1ccc(-c2[nH]ncc2Oc2ccccc2OC)c(O)c1,i,i,i,i,i,nt,nt,nt,nt
CCc1ccc(NC(=O)CCC(=O)N2CCSc3ccccc32)cc1,i,i,i,-5.2*,i,i,i,i,i
O=C(Cc1ccccc1)N1CCN=C1SCc1cccc([N+](=O)[O-])c1,i,i,i,i,i,nt,nt,nt,nt
Cc1nc(SCC(=O)N2CCC(Cc3ccccc3)CC2)[nH]c(=O)c1C,i,i,i,i,i,nt,nt,nt,nt
CCOC(=O)CSc1nnc(CNc2ccc(Cl)cc2)n1-c1ccccc1,i,i,i,i,i,nt,nt,nt,nt
CN=c1nc(-c2ccccc2)n(-c2ccccc2)s1,i,nt,nt,-4.9*,i,i,i,i,i
CSc1ccc(NC(=O)N2CC=C(n3c(=O)[nH]c4ccccc43)CC2)cc1,i,i,i,-4.7*,i,i,i,i,i
CC12C(=O)N(c3ccccn3)C(=O)C1C1C=CC2C1 (stereo not drawn),i,i,i,-5*,i,i,i,i,i
CCCCc1ccc(NC(=O)CSc2nc3ncccc3[nH]2)cc1,i,i,i,-5.7*,i,i,i,i,i
Cc1ccccc1CN1CCN(S(=O)(=O)c2cccs2)CC1,i,i,i,-4.6*,i,i,i,i,i
CC1=NN(C(C#N)c2ccccc2C)C(C)(C)C1 (stereo not drawn),i,i,i,i,i,nt,nt,nt,nt
C=CCOc1ccccc1CN1CCC(n2nccc2NC(=O)c2ccccc2)CC1,i,i,i,i,i,nt,nt,nt,nt
CCOC(=O)C1CCN(C(=O)COC(=O)CSc2ccc(C(N)=O)cc2[N+](=O)[O-])CC1,i,i,i,i,i,nt,nt,nt,nt
CCn1c(SCC(=O)N/N=C/c2ccccc2OCC(=O)O)nnc1-c1ccc(C)cc1,i,i,i,i,i,nt,nt,nt,nt
CN(C)CCCSc1nc2ccccc2s1,i,i,i,-7.1*,i,69%*,i,i,i
Cc1c(NC(=O)C(C)OC(=O)c2c3c(nc4ccccc24)CCC3)c(=O)n(-c2ccccc2)n1C (stereo not drawn),i,i,i,i,i,nt,nt,nt,nt
Cc1cc(=O)[nH]c(SCC(=O)NC2CCCCC2)n1,i,i,i,i,i,nt,nt,nt,nt
O=C(c1ccccc1)N1CCN(c2ncnc3sc4c(c23)CCC4)CC1,i,i,i,-5.1*,i,i,i,i,i
Cc1nc(C)n(C(C)CNS(=O)(=O)c2ccc(C)c(C)c2)n1 (stereo not drawn),i,i,i,i,i,nt,nt,nt,nt
COC(=O)c1sc(S(=O)(=O)N2CCCCC2C(=O)O)c(C(=O)OC)c1C (stereo not drawn),i,i,i,-5.4*,i,i,i,i,i
C=C(C)CSc1nc(C)c(Cc2ccccc2)c(=O)[nH]1,i,i,i,-6.7*,i,85%*,i,i,i

# Compound activity from PubChem BioAssay.
